# KCNQ1 block = human KCNQ1 channel inhibition. P51787. CHO-K1 KCNQ1, FluxOR thallium flux fluorescence; hits give high values. B-score at 10 µM. hit rate 1.3% among 310,000;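 active = compounds whose thallium flux B-score, printed positive for inhibition, exceeds three library SD while starting fluorescence stays within three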;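 also: channel opened by potassium depolarization with thallium stimulus after 20 min compound exposure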
# KCNK3 inh = human KCNK3 channel inhibition, primary screen; O14649; CHO-KCNK3 thallium flux, FluxOR fluorescence; hits give low values; B-score at 10 µM; hit rate 0.84% among 340,000; AID 602410;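 active = B-score under library mean minus 4 SD, starting fluorescence ratio at most library mean plus 5 SD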;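 also: more negative B-score means stronger inhibition of thallium flux through KCNK3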
# KCNK9 block = blocks the human KCNK9 two-pore domain potassium channel. HEK293 KCNK9, FluxOR thallium flux fluorescence; hits give low values. hit rate 1.2% among 310,000. B-score at 10 µM. AID 488922. Q9NPC2;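 active = ratio B-score over 3 SD below the library mean, with starting fluorescence within 5 SD of its mean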;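 also: negative B-score means less thallium flux so channel inhibition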
# Target sequence (Q9NPC2 whole entry, looked up, the tested form may be a part): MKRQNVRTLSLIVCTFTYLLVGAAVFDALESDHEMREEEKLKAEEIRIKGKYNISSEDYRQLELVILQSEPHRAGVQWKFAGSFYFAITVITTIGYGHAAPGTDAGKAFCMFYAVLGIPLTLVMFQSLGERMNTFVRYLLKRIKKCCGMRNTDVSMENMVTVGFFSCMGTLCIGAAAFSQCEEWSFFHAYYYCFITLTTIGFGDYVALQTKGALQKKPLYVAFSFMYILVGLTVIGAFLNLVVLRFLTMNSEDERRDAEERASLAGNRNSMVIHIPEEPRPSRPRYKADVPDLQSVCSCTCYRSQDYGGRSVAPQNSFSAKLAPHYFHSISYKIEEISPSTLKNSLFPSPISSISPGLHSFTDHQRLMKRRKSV
# Kir21 inh = Kir2.1 (mouse) channel inhibition; P35561; HEK293-Kir2.1, FluxOR thallium flux fluorescence; hits give low values; B-score at 10 µM; hit rate 0.85% among 310,000; AID 1672;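 active = fluorescence ratio B-score at or below minus 3 SD of library scores, with starting-brightness B-score within 2 SD, cut at about -4.2 in these data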;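 also: channel flux triggered by added potassium and thallium sulfate stimulus; B-score of peak minus minimum fluorescence over baseline after thallium stimulus; more negative B-score means stronger Kir2.1 block with less thallium influx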
# hERG rescue = hERG (human) protection from proarrhythmic block; activation (rescue from dofetilide block), less the hit threshold, % at 10 µM; hit rate 0.51% among 310,000; CHO-hERG, FluxOR thallium flux, dofetilide IC70 present; AID 1511;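 active = activation above the mean of controls blocked by dofetilide plus 5 SD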;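 also: thallium influx through hERG after potassium depolarization seen as dye fluorescence rise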
# KCNQ1 pot = potentiates or activates the human KCNQ1 potassium channel. P51787. CHO-K1 KCNQ1, thallium flux FluxOR fluorescence; hits give high values. B-score at 10 µM. hit rate 0.35% among 310,000;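 active = fluorescence ratio B-score, a plate-corrected score, at least three library SD, with initial intensity B-score within 5 SD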
#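 assay system = CHO-K1 cells stably expressing KCNQ1 | medium = assay buffer, equal DMSO in all wells | timing = 37 °C overnight plating, 90-min dark dye load, 20-min compound pretreatment | measured by = kinetic FluxOR thallium fluorescence, 10-s 1-Hz baseline, 110-s post-stimulus read | measure = fluorescence change relative to baseline, converted to B score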
# * marks the source's active call; other numbers are inactive results; i = inactive; nt = not tested or not shown. Only some compounds are listed: those with a hit (about 3.8% of all), similar ones and a draw of the others.
SMILES,KCNQ1 block,KCNK3 inh,KCNK9 block,Kir21 inh,hERG rescue,KCNQ1 pot
COc1ccc(C)cc1-n1nnnc1SCC1CCCCO1 (stereo unspecified),i,i,i,-4.68*,-2.8,i
COC(=O)C=C1CCC2C3CCC4=CC(=O)C(Br)CC4(C)C3C(=O)CC12C (stereo unspecified),nt,i,nt,nt,nt,nt
C=CCc1ccc(OCCCNCc2ccccc2)c(OC)c1,i,i,i,-8.02*,-1.3,i
O=[N+]([O-])c1ccc(C2=NN(c3ccccc3)C(c3ccco3)C2)cc1 (stereo unspecified),8*,i,i,-12.1,-30.9,i
Cc1cc(C)cc(-n2c(C)cc(/C=N\NC(=O)COc3cccc4cccnc34)c2C)c1,7*,i,i,-2.28,-9.7,i
Cc1nn(CC(=O)Nc2ccncc2)c(C)c1[N+](=O)[O-],i,i,i,-2.29,-3.5,i
CC(NC(=O)COC(=O)c1cccs1)c1ccccc1 (stereo unspecified),i,i,i,1.09,-1.2,i
Cc1cccc(OCCSc2nncn2C)c1,i,i,i,-0.63,9.8*,i
Cc1cc(C)c(C#N)c(N2CCN(Cc3ccccc3)CC2)n1,i,i,i,-4.54*,-9.4,i
C=CCS/C(=N\n1cnc2ccccc2c1=O)N(CC)CC,i,i,-7.62*,-0.04,-11.3,i
C/C(=N\Nc1nc(N2CCCCCC2)nc(N2CCCCCC2)n1)c1ccccc1,14*,i,i,-1.7,-12.6,i
S=c1[nH]cnc2scc(-c3ccc(Br)cc3)c12,i,i,i,-0.96,14.5*,23*
Cc1ccc(S(=O)(=O)/C(C#N)=C/c2c(N3CCN(C)CC3)nc3ccccn3c2=O)cc1,i,i,i,0.14,-13.8,i
CCOc1cccc(CN2CCN(CCc3ccccc3)C(CCO)C2)c1O (stereo unspecified),i,i,i,0.52,-11.3,i
O=C(O)CCCCCNC(=O)c1ccccc1Br,i,i,i,1.25,5.4*,i
Cc1ccc(Sc2cnn(-c3ccccc3)c(=O)c2Cl)cc1,10*,i,i,-3.17,-7.4,i
COc1cccc(OCC(=O)NNC(=O)C(=O)Nc2cccc(C)c2)c1,i,i,i,-1.99,17.4*,21*
Cc1ccc(C(=O)c2cc([N+](=O)[O-])ccc2N2CCCCC2)c(C)c1,i,i,-7.46*,0.4,-4.1,i
Nc1nc(CCl)nc(Nc2ccc3ccccc3c2)n1,i,i,i,-0.43,-9.7,13*
Cc1occc1C(=O)NC1CCCCCCC1,i,i,i,0.1,-6.0,i
CCCCn1nc2cc(C(=O)NCc3ccc(OC)cc3)ccc2c1OCC,i,i,i,-5.08*,2.7,i
Cc1[nH]n(-c2ccccc2)c(=O)c1Sc1ccc(Cl)cc1,i,i,i,0.61,-12.2,i
COc1ccc(OC)c(NC(=O)c2[nH]c(C)c(C(C)=O)c2C)c1,i,i,i,0.98,-12.6,i
O=C1c2ccccc2NC(c2ccccc2O)N1O (stereo unspecified),i,i,i,-1.99,-5.4,8*
Cc1[nH]n(-c2ccccc2)c(=O)c1/C=N/NC(=O)c1ccc(O)cc1O,i,i,i,-0.77,-12.1,i
SMILES,KCNQ1 block,KCNK3 inh,KCNK9 block,Kir21 inh,hERG rescue,KCNQ1 pot
COc1cc(/C=C2/CC/C(=C/c3ccc(O)c(OC)c3)C2=O)ccc1O,i,-9.1*,-7.37*,-4,-17.9,i
CC(C)=CCC[C@](C)(O[C@@H]1O[C@H](CO[C@@H]2O[C@H](CO)[C@@H](O)[C@H](O)[C@H]2O)[C@@H](O)[C@H](O)[C@H]1O)C1CC[C@]2(C)C1C(=O)CC1[C@@]3(C)CC[C@H](O[C@H]4O[C@@H](CO)[C@H](O)[C@@H](O)[C@@H]4O)C(C)(C)C3CC[C@]12C (stereo partly specified),nt,i,nt,nt,nt,nt
Cc1ccc(C)c(NC(=S)NCCc2ccc(F)cc2)c1,i,i,i,-4.5*,-3.7,i
COc1ccc(/C=C/C(=O)Nc2cc(=O)n(C)c(=O)n2C)cc1,i,i,i,0.94,-10.1,i
CC(C)C(=O)NCCc1nc2ccccc2n1CCc1ccccc1,i,i,i,-1.08,-9.8,i
CC(C)COC(=O)NCCCOC(=O)Nc1ccccc1,i,i,i,2.38,-7.2,i
COc1ccccc1NC(=O)C(C)NC(c1ccccc1)c1ccccc1 (stereo unspecified),i,i,i,-0.06,-7.2,i
c1ccc(CN(Cc2cccs2)C(c2cccs2)c2nnnn2C2CCCC2)cc1 (stereo unspecified),i,i,-7.54*,1.24,-6.5,i
Cc1ccc(CNC(=O)C2CCCN2C(=O)Nc2ccc(F)cc2)cc1 (stereo unspecified),i,i,i,-0.17,-9.0,i
Cc1cc(OCC(O)CNC(C)c2ccccc2)ccc1C(C)C (stereo unspecified),i,i,i,-10.1*,-7.1,i
CCOC(=O)c1ccc(N2C(=O)C3CCOc4ccccc4C32)cc1 (stereo unspecified),nt,i,nt,nt,nt,nt
CN(C)c1ccc(/C=C/c2ccc3ccccc3[n+]2C)cc1,9*,i,i,-13.9*,-26.4,i
Cc1ccc(C(=O)Nc2cccnc2Cl)cc1Cl,i,i,i,0.23,-3.7,i
Cc1ccc(-c2nc(CSc3nc4ccccc4c(=O)n3C)cs2)cc1,i,i,i,0.39,-6.8,i
COc1ccc(OCC(=O)Nc2cc(OC)ccc2N2CCCCC2)cc1,i,i,-7.89*,1.27,-4.0,i
COCCCNC(=S)N1CCN(C(=O)c2ccco2)CC1,i,i,i,0.12,-6.0,i
O=C1S/C(=C\c2ccc(O)c([N+](=O)[O-])c2)C(=O)N1Cc1cccc([N+](=O)[O-])c1,11*,i,i,0,-8.8,i
CN(CC(=O)Nc1ccccc1F)Cc1cccs1,i,i,i,2.62,-4.5,i
COc1cc2c(cc1OC)C(c1cccc([N+](=O)[O-])c1)N(C(=O)CCC(=O)O)CC2 (stereo unspecified),i,i,i,0.06,-2.7,i
O=C(CCN1CCOCC1)NNC(=S)NC(=O)c1ccc(Br)cc1,6*,i,i,0.09,-17.6,i
C/C(=N\NC(=O)CC1N=C(Cc2ccccc2)NNC1=O)c1ccncc1 (stereo unspecified),i,i,i,0.46,-5.9,i
NC(=O)CSc1nnc(-c2cccs2)n1Cc1ccco1,i,i,i,1.16,-9.1,i
Cc1ccc(NC(=S)Nc2cc(C)on2)cc1,i,i,i,-0.17,-1.4,i
COc1ccccc1CNCc1ccc(C)cc1,i,i,i,-1.71,-6.3,i
COc1cc2c(cc1OC)C(Cc1ccc(O)cc1)NCC2 (stereo unspecified),i,i,i,-1.14,-5.3,i
